Test results published in ChEMBL document CHEMBL4118126, “An orally available, brain-penetrant CAMKK2 inhibitor reduces food intake in rodent model” (Bioorg Med Chem Lett, 2018).
pIC50: −log10 of the molar value. In brackets after ≈: the same amount, converted by molar mass.

Experiments:
[1] = biological target: Calcium/calmodulin-dependent protein kinase kinase 2 (Homo sapiens, UniProt Q96RR4); experiment: Inhibition of full-length human GST-tagged CAMKK2 using 5FAM-AKPKGNKDYHLQTCCGSLAYRRR-amide as substrate preincubated for 30 mins followed by substrate addition measured after 120 mins by fluorescence polarization assay
Sequence of Calcium/calmodulin-dependent protein kinase kinase 2 (Homo sapiens, UniProt Q96RR4) (Q96RR4 whole entry): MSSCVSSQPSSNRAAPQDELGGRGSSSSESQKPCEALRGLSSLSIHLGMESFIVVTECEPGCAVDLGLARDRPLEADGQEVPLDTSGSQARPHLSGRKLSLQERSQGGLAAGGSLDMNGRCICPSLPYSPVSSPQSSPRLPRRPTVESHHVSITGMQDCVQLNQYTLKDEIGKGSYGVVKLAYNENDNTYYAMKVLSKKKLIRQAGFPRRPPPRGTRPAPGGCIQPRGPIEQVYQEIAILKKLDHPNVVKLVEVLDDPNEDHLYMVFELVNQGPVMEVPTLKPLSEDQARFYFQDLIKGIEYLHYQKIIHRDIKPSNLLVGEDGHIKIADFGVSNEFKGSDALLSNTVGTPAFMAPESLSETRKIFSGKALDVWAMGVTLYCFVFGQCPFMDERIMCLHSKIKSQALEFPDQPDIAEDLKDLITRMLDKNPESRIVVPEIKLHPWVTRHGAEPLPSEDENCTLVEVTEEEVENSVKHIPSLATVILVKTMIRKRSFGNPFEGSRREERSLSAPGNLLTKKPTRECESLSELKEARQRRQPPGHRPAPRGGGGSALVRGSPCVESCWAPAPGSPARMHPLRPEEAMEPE

[2] = biological target: T1, Inhibitor of nuclear factor kappa-B kinase subunit alpha (Homo sapiens, UniProt O15111); experiment: Inhibition of IKK1 (unknown origin)
T1 sequence (O15111 whole entry): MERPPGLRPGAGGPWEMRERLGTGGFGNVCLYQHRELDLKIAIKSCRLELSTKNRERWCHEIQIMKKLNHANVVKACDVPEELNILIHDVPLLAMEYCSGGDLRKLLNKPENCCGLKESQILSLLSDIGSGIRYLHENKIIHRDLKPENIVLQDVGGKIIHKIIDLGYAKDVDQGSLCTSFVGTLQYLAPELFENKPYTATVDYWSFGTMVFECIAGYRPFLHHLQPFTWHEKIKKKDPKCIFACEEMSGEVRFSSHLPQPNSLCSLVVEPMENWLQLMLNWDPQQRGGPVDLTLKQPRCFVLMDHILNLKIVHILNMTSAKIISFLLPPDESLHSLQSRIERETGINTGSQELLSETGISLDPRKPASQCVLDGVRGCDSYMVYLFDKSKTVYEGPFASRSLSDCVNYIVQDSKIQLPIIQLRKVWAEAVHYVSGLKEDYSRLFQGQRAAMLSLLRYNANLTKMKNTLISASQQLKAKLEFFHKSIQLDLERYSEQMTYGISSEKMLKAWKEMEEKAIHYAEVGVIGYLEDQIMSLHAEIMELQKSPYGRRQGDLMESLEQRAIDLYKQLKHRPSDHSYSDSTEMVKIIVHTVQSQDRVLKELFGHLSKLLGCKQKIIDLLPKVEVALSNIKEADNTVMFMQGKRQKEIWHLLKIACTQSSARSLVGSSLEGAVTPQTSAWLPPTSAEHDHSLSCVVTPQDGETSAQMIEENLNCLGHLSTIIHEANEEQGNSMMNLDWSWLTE

Insulin receptor = Insulin receptor (Homo sapiens, UniProt P06213); experiment: Inhibition of INSR (unknown origin); details: read-out: pIC50 (converted)
Sequence of Insulin receptor (P06213 28-758 limits assumed): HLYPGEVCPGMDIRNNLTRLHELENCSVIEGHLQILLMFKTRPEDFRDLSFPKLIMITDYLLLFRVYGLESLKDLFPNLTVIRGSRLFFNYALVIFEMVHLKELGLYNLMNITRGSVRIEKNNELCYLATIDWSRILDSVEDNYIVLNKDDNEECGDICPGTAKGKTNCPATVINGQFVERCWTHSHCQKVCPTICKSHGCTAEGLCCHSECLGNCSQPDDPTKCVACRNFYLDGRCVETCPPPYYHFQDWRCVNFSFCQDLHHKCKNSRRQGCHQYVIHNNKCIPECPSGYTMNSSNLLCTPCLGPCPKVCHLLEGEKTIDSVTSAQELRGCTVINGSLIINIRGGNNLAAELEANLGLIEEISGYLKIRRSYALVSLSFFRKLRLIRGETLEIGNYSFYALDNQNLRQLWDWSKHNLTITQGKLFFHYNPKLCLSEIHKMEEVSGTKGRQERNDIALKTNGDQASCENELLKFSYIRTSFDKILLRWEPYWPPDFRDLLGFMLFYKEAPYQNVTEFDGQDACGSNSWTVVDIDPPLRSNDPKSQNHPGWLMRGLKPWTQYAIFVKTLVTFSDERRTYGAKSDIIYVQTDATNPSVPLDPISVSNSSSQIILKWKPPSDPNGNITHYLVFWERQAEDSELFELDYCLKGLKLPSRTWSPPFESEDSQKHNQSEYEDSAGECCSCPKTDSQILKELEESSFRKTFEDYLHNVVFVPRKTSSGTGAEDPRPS
Sequence of Insulin receptor (P06213 763-1382 limits assumed): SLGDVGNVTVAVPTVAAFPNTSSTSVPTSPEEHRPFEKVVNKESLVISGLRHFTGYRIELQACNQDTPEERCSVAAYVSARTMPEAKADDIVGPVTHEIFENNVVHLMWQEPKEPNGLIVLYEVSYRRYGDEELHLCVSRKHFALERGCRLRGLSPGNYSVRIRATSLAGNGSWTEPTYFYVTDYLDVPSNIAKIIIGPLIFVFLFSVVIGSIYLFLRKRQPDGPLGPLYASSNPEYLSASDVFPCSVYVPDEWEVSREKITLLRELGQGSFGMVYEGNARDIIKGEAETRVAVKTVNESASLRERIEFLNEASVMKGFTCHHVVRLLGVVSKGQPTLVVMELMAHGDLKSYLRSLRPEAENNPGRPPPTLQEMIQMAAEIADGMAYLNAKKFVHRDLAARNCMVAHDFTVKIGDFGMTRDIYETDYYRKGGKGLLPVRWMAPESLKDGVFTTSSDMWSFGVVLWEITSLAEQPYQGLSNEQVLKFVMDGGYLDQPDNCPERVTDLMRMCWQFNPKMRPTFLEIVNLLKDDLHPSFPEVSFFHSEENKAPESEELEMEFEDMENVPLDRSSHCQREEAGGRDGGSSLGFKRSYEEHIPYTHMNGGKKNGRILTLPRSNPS

[3] = biological target: Calcium/calmodulin-dependent protein kinase kinase 2 (Mus musculus, UniProt Q8C078); experiment: Inhibition of CAMKK2 in mouse N39 cells assessed as decrease in AMPKalpha phosphorylation at T172 preincubated for 80 mins followed by […] addition by ELISA; assay type: cell-based
Sequence of Calcium/calmodulin-dependent protein kinase kinase 2 (Mus musculus, UniProt Q8C078) (Q8C078 whole entry): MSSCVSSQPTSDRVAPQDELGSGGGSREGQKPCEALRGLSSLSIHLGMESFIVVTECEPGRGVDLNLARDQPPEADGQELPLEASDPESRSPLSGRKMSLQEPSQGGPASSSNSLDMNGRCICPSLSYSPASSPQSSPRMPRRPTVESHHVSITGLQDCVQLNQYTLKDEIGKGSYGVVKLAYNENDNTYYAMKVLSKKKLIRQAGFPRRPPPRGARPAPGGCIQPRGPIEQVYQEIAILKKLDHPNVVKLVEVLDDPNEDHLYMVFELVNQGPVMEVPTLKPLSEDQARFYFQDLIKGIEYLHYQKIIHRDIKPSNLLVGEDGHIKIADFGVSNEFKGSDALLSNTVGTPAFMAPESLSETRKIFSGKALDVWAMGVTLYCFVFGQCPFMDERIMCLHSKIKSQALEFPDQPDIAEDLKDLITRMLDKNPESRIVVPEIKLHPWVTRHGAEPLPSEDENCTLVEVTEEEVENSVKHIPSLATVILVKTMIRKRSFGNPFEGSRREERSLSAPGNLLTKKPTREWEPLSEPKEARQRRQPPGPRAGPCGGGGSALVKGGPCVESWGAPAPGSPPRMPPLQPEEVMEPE
In short: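 Mouse N39 cells seeded ~1000 cells/well, cultured overnight at 37°C, 5% CO2, then exposed to compound in DMSO for 80 min before ionomycin stimulation ([…] as added). Cells were lysed in extraction buffer for 30 min on ice, then diluted into ice-cold lysis buffer containing protease and phosphatase inhibitors for MSD read-out.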

[4] = Solubility of the compound in pH 7.4 phosphate buffer saline after 1 hr by chemiluminescence nitrogen detection method; assay type: physicochemical; details: phosphate buffered saline
In short: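 Kinetic solubility: 10 mM DMSO stock diluted 1:20 into 10 mM phosphate-buffered saline pH 7.4, equilibrated 1 h at RT, filtered, and filtrate quantified by calibrated flow-injection chemiluminescent nitrogen detection.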

[5] = biological target: Mitogen-activated protein kinase 8 (Homo sapiens, UniProt P45983); experiment: Inhibition of JNK1 (unknown origin)
Sequence of Mitogen-activated protein kinase 8 (P45983 whole entry, canonical isoform): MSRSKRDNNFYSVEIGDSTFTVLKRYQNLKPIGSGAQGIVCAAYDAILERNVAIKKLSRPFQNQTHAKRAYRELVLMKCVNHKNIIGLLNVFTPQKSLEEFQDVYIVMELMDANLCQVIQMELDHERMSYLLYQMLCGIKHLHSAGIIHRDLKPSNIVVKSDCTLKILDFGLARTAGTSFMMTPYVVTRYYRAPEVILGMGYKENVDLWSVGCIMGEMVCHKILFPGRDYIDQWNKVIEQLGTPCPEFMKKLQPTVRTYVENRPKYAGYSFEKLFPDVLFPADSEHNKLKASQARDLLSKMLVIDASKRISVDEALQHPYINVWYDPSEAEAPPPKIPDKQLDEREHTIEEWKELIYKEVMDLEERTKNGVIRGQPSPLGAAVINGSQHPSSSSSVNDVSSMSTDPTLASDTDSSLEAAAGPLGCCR

[6] = biological target: Phosphatidylinositol 4,5-bisphosphate 3-kinase catalytic subunit gamma isoform (Homo sapiens, UniProt P48736); experiment: Inhibition of PI3Kgamma (unknown origin)
Sequence of Phosphatidylinositol 4,5-bisphosphate 3-kinase catalytic subunit gamma isoform (P48736 whole entry, canonical isoform): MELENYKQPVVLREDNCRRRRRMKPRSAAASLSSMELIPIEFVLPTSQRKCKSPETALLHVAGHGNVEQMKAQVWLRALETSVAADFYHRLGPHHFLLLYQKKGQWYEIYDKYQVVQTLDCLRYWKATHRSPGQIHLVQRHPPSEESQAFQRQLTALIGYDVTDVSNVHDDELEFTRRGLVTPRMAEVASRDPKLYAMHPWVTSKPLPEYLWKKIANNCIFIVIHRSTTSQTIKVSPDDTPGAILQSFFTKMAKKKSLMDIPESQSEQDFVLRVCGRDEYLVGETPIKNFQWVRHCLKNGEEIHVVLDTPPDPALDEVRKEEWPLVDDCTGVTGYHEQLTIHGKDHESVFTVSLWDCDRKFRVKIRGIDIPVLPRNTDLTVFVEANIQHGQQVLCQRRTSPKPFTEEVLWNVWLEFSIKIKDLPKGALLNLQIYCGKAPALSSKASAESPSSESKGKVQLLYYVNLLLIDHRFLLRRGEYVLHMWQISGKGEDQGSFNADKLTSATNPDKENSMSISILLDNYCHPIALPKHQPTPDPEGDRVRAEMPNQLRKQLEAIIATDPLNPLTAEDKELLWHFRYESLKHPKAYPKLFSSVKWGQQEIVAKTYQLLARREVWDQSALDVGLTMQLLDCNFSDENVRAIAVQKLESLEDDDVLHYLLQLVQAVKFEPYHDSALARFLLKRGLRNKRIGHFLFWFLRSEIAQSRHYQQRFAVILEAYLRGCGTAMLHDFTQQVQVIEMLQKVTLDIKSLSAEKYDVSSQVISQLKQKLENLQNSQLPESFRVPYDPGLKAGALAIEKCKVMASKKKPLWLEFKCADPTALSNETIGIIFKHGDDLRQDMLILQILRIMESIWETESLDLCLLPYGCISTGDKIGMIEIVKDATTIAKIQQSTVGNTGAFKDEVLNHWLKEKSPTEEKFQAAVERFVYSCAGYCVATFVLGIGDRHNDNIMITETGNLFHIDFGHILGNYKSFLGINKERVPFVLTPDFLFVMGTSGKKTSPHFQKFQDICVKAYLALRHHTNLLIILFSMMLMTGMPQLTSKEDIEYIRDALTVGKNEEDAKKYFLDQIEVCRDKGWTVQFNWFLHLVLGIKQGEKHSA

[7] = biological target: Glycogen synthase kinase-3 beta (Homo sapiens, UniProt P49841); experiment: Inhibition of GSK3beta (unknown origin)
Sequence of Glycogen synthase kinase-3 beta (P49841 whole entry): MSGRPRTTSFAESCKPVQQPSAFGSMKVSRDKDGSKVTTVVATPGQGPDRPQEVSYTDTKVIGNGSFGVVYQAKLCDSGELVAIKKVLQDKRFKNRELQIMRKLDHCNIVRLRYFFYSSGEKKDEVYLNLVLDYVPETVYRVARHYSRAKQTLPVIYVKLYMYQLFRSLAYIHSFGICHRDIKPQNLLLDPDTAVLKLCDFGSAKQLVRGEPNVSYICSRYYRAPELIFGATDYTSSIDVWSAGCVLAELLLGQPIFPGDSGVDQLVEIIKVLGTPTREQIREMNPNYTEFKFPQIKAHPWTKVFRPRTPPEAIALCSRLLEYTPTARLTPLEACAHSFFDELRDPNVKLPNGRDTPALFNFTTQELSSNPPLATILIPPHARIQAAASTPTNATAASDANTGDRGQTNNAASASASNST

pIC50 [1] | pIC50 [2] | IC50 (Insulin receptor) | pIC50 [3] | solubility at 1 h [4] | pIC50 [5] | pIC50 [6] | pIC50 [7] | Structure (SMILES)
7.60 to 8.50 | 7.10 | 316 nM | 6.80 | 157 µM (≈ 58.2 µg/mL) | 7.10 | – | – | CN(C)Cc1ccc(-c2cc3c(-c4ccc(C(N)=O)cc4)ccnc3[nH]2)cc1
7.90 to 8.80 | 7.10 | 158 nM | < 5.00 | 29 µM (≈ 12.8 µg/mL) | 6.90 | – | – | CN(C)CCCNC(=O)c1ccc(-c2cc3c(-c4ccc(C(N)=O)cc4)ccnc3[nH]2)cc1
5.00 to 5.60 | – | – | – | 235 µM (≈ 61.9 µg/mL) | – | – | – | N#Cc1ccc2c(-c3ccc(C(=O)O)cc3)c[nH]c2n1
5.80 to 6.70 | – | – | < 5.00 | > 444 µM | 5.30 | 5.40 | < 4.60 | COc1ccccc1Nc1nccc(-c2ccc(C(=O)O)cc2)n1
6.70 | – | – | – | 82 µM (≈ 25.8 µg/mL) | – | – | – | O=C(O)c1ccc(-c2c[nH]c3ncc(-c4ccccc4)cc23)cc1
7.90 to 8.70 | 7.50 | 316 nM | 6.50 | 5 µM (≈ 2.03 µg/mL) | 7.20 | – | – | CS(=O)(=O)Nc1ccc(-c2cc3c(-c4ccc(C(N)=O)cc4)ccnc3[nH]2)cc1
– | – | – | 5.90 | 150 µM (≈ 57.4 µg/mL) | – | – | – | O=C(O)c1ccc(-c2c[nH]c3ncc(-c4ccccc4)cc23)cc1C1CCCC1 [GSK-650394]
7.70 | – | – | 5.10 | 3 µM (≈ 1.15 µg/mL) | < 5.00 | < 5.00 | 5.60 | NC(=O)c1ccc(-c2ccnc(Nc3cc(-c4ccccc4)ccc3F)n2)cc1
– | – | – | 5.40 | > 290 µM | – | – | – | O=C(O)c1ccc(-c2c[nH]c3ncccc23)cc1C1CCCC1
5.00 to 5.90 | – | – | – | 14 µM (≈ 4.26 µg/mL) | – | – | – | CC(C)c1cc(-c2c[nH]c3nc(C#N)ccc23)ccc1C(N)=O
– | – | – | – | 12 µM (≈ 5.39 µg/mL) | – | – | – | NC(=O)c1ccc(-c2c[nH]c3ncc(-c4ccccc4C(F)(F)F)cc23)cc1C1CCCC1
– | – | – | < 5.00 | 2 µM (≈ 0.849 µg/mL) | – | – | – | CN(C)c1ccccc1-c1cnc2[nH]cc(-c3ccc(C(N)=O)c(C4CCCC4)c3)c2c1
– | – | – | – | 100 µM (≈ 32.8 µg/mL) | – | – | – | Cc1cc(-c2c[nH]c3ncc(-c4ccccc4)cc23)ccc1C(=O)O
5.00 to 5.90 | – | – | – | 7 µM (≈ 2.31 µg/mL) | – | – | – | N#Cc1ccc2c(-c3ccc(C(N)=O)c(C4CCCC4)c3)c[nH]c2n1
– | – | – | – | 24 µM (≈ 9.75 µg/mL) | – | – | – | O=C(O)c1ccc(-c2c[nH]c3ncc(-c4ccccc4Oc4ccccc4)cc23)cc1
– | – | – | < 5.00 | 2 µM (≈ 0.931 µg/mL) | – | – | – | NC(=O)c1ccc(-c2c[nH]c3ncc(-c4ccccc4OC(F)(F)F)cc23)cc1C1CCCC1
6.50 to 7.40 | – | – | 5.50 | 11 µM (≈ 4.18 µg/mL) | 5.50 | < 5.00 | 5.10 | COc1ccccc1Nc1ncc(F)c(-c2ccc(C(N)=O)c(C(C)C)c2)n1
7.80 to 8.80 | 5.50 | > 10000 nM | 7.50 | 2 µM (≈ 0.853 µg/mL) | 5.20 | – | – | Cc1ccc(CN2CCOCC2)cc1-c1cc2c(-c3ccc(C(N)=O)cc3)ccnc2[nH]1
7.60 to 8.10 | – | – | 6.20 | 3 µM (≈ 1.1 µg/mL) | 6.00 | 7.00 | 7.50 | NC(=O)c1ccc(-c2ccnc(Nc3cccc(-c4ccccc4)c3)n2)cc1
– | – | – | 5.40 | 6 µM (≈ 2.38 µg/mL) | – | – | – | NC(=O)c1ccc(-c2c[nH]c3ncc(-c4ccccc4O)cc23)cc1C1CCCC1
– | – | – | < 5.00 | 1 µM (≈ 0.412 µg/mL) | – | – | – | COc1ccccc1-c1cnc2[nH]cc(-c3ccc(C(N)=O)c(C4CCCC4)c3)c2c1
8.70 | – | – | 6.00 | > 367 µM | 5.50 | 5.80 | 4.80 | COc1ccccc1Nc1nccc(-c2ccc(C(=O)O)c(C(C)C)c2)n1
8.80 | 6.90 | 1260 nM | 6.80 | 11 µM (≈ 5.02 µg/mL) | 6.70 | – | – | Cc1cc(OCCN2CCOCC2)ccc1-c1cc2c(-c3ccc(C(N)=O)cc3)ccnc2[nH]1
– | – | – | – | 9 µM (≈ 3.65 µg/mL) | – | – | – | NC(=O)c1ccc(-c2c[nH]c3ncc(-c4ccccc4Oc4ccccc4)cc23)cc1

pIC50 [1] | pIC50 [2] | IC50 (Insulin receptor) | pIC50 [3] | solubility at 1 h [4] | pIC50 [5] | pIC50 [6] | pIC50 [7] | Structure (SMILES)
– | – | – | 5.90 | > 439 µM | – | – | – | CC(C)c1cc(-c2c[nH]c3ncc(-c4ccccc4)cc23)ccc1C(=O)O
8.10 to 9.00 | – | – | 6.40 | 97 µM (≈ 37 µg/mL) | 5.50 | 5.20 | 5.10 | COc1ccccc1Nc1ncc(F)c(-c2ccc(C(=O)O)c(C(C)C)c2)n1
– | – | – | < 5.00 | – | – | – | – | CC(C)Oc1ccccc1-c1cnc2[nH]cc(-c3ccc(C(N)=O)c(C4CCCC4)c3)c2c1
– | – | – | 5.20 | 155 µM (≈ 51.4 µg/mL) | – | – | – | N#Cc1ccc2c(-c3ccc(C(=O)O)c(C4CCCC4)c3)c[nH]c2n1
7.50 to 8.70 | 6.70 | 3980 nM | – | 17 µM (≈ 7.76 µg/mL) | 6.80 | – | – | Cc1ccc(OCCN2CCOCC2)cc1-c1cc2c(-c3ccc(C(N)=O)cc3)ccnc2[nH]1
7.70 to 8.50 | 6.80 | 1580 nM | 6.10 | 16 µM (≈ 5.49 µg/mL) | 6.80 | – | – | COc1ccccc1-c1cc2c(-c3ccc(C(N)=O)cc3)ccnc2[nH]1
– | – | – | 5.20 | > 172 µM | – | – | – | CC(C)c1cc(-c2c[nH]c3nc(C#N)ccc23)ccc1C(=O)O
7.90 to 8.60 | 6.90 | 3160 nM | 5.40 | – | 6.20 | – | – | CN(C)CCCNC(=O)c1cccc(-c2cc3c(-c4ccc(C(N)=O)cc4)ccnc3[nH]2)c1
– | – | – | – | > 115 µM | – | – | – | CS(=O)(=O)c1cccc(-c2cnc3[nH]cc(-c4ccc(C(N)=O)cc4)c3c2)c1
5.90 | – | – | – | 5 µM (≈ 1.64 µg/mL) | – | – | – | COC(=O)c1ccc(-c2c[nH]c3ncc(-c4ccccc4)cc23)cc1
– | – | – | < 5.00 | > 279 µM | – | – | – | Cc1ccc2c(-c3ccc(C(=O)O)c(C4CCCC4)c3)c[nH]c2n1
7.60 to 8.30 | – | – | – | 333 µM (≈ 123 µg/mL) | – | – | – | CC(C)Cc1cc(-c2c[nH]c3ncc(-c4ccccc4)cc23)ccc1C(=O)O
7.70 | – | – | – | 178 µM (≈ 60.9 µg/mL) | – | – | – | CCc1cc(-c2c[nH]c3ncc(-c4ccccc4)cc23)ccc1C(=O)O
– | – | – | < 5.00 | 52 µM (≈ 24.6 µg/mL) | – | – | – | NC(=O)c1ccc(-c2c[nH]c3ncc(-c4ccccc4Oc4ccccc4)cc23)cc1C1CCCC1
– | – | – | – | 276 µM (≈ 93.4 µg/mL) | – | – | – | c1ccc(-c2cnc3[nH]cc(-c4ccc(-c5nn[nH]n5)cc4)c3c2)cc1
7.50 to 8.40 | 7.10 | 631 nM | 6.90 | 56 µM (≈ 20.7 µg/mL) | 6.20 | – | – | CN(C)Cc1cccc(-c2cc3c(-c4ccc(C(N)=O)cc4)ccnc3[nH]2)c1
– | – | – | – | 177 µM (≈ 69.5 µg/mL) | – | – | – | CS(=O)(=O)c1cccc(-c2cnc3[nH]cc(-c4ccc(C(=O)O)cc4)c3c2)c1
7.70 to 8.80 | 6.80 | > 10000 nM | 6.70 | 1 µM (≈ 0.469 µg/mL) | 6.20 | – | – | Cc1ccc(CN2CCOCC2)cc1-c1cc2c(-c3ccc(C(N)=O)c(C(C)C)c3)ccnc2[nH]1
– | – | – | – | 96 µM (≈ 40.4 µg/mL) | – | – | – | N#CCc1ccccc1-c1cnc2[nH]cc(-c3ccc(C(N)=O)c(C4CCCC4)c3)c2c1
7.90 to 8.50 | 6.80 | 1260 nM | 5.50 | 13 µM (≈ 5.28 µg/mL) | 6.70 | – | – | CS(=O)(=O)Nc1cccc(-c2cc3c(-c4ccc(C(N)=O)cc4)ccnc3[nH]2)c1
5.00 to 5.90 | – | – | – | > 205 µM | – | – | – | NC(=O)c1ccc2c(-c3ccc(C(=O)O)c(C4CCCC4)c3)c[nH]c2n1
7.60 to 8.10 | 6.90 | 3980 nM | 5.70 | 18 µM (≈ 7.68 µg/mL) | 6.20 | – | – | Cc1cc(CN2CCOCC2)ccc1-c1cc2c(-c3ccc(C(N)=O)cc3)ccnc2[nH]1
7.90 to 8.80 | 7.00 | 1260 nM | 6.70 | 18 µM (≈ 7.68 µg/mL) | 6.50 | – | – | Cc1c(CN2CCOCC2)cccc1-c1cc2c(-c3ccc(C(N)=O)cc3)ccnc2[nH]1
7.80 to 8.70 | 6.80 | 3160 nM | 6.60 | 17 µM (≈ 7.76 µg/mL) | 6.60 | – | – | Cc1c(OCCN2CCOCC2)cccc1-c1cc2c(-c3ccc(C(N)=O)cc3)ccnc2[nH]1
